The results in this text go back to PubChem BioAssay.

Calls of active or inactive are those of the source. Unless noted, no stated cut-off is given here; in the data, active means inhibition above about 30%; inactive means the rest.

The nature of test [1]: Her2 expression decrease, cell viability multiplex – SKBR3 breast tumor cells, AlphaScreen, ATP viability, primary screen (AID 461;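 active means Her2 level under about 52% in both replicate screens, with viability over 70% of control, limit read from the data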;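 on Her2 level: lower value means less Her2 protein in the cells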;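 on viability: percent of carrier control wells set as 100% viability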). The note with it: SKBR3 Her2 protein level, 18-24 h, measured here: SKBR3 viability, ATP luminescence, at 10 µM.
For test [2], the target named is Receptor tyrosine-protein kinase erbB-2 (Homo sapiens) (UniProt P04626). The test is described as above. The note with it: 18-24 h, at 10 µM, stronger effect = lower value.
Test [3] can be described thus: reduced viability of SK-BR-3 breast cancer cells – cell-based, 24 h, human, pilot screen (AID 572;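 active means viability at or below 10% of carrier control in both of two separate runs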;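 further: compound exposure lasted between 18 and 24 h rather than exactly 24 h; 100% = carrier-treated control wells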). The note with it: SK-BR-3 viability, CellTiter-Glo luminescence, at 10 µM, stronger effect = lower value.
Test [4] is described as follows: HUVEC growth inhibition – cell-based, human, primary screen (AID 575;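 active means viability at or below 30% in both replicate assays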;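 further: 100% = median of untreated cell wells with 0.1% DMSO on each plate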). The note with it: HUVEC proliferation, CellTiter-Glo luminescence, 72 h; at 10 µM; stronger effect = lower value. The procedure, abridged: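 Assay system: Primary human umbilical vein endothelial cells | Quantity: 1250 cells per well | Medium: Supplemented EBM, 2% fetal bovine serum | Detection: CellTiter-Glo luminescence measuring cellular ATP | Read-out: % viability vs DMSO wells | Plate: Collagen-coated 384-well format | Times: 72 h exposure, 37 °C, 5% CO2, 30 min RT equilibration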

Test [5] in a line: H69AR cell proliferation blockers – human, duplicate replicates, primary screen (AID 580;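 active means viability at or under a set limit in both replicates, limit being median viability minus 3 SD, cut at about 48% in these data, passing the limit was not always enough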;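 further: 100% = mean luminescence of untreated wells and 0% = no signal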). The note with it: H69AR lung tumor cells viability, ATP luminescence, 72 h; at 10 µM; stronger effect = lower value.
The nature of test [6]: MRP1 drug-resistance reversers in H69AR cells – cell-based, doxorubicin co-treatment, pilot screen (AID 601;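 active means viability loss from added drug above about 55%, and viability with drug at most 40%, in both replicates, limit read from the data, passing the limit was not always enough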). The following applies: CellTiter-Glo, 72 h, at 10 µM; for differential viability (reversal): stronger effect = higher value.
Test [7] can be described thus: yeast transport mutant growth inhibition pilot in 384-well plates, post-Golgi transport modulator project (AID 636; in the data active means inhibition above about 31%). The following applies: absorbance 615 nm, about 18 h, stronger effect = higher value.
Test [8] is described as follows: growth suppression of yeast trafficking mutant, preliminary HTS, modulators of trafficking downstream of Golgi apparatus project, 1536-format plate, OD 615 nm (AID 637). The following applies: yeast transport mutant growth, absorbance 615 nm, 18 h; stronger effect = higher value.
[9] abbreviates: H69AR cells + 2 uM doxorubicin, measured here: viability with 2 uM doxorubicin, stronger effect = lower value.
Setting [10] is: H69AR cells, compound alone cytotoxicity.

Receptor tyrosine-protein kinase erbB-2 (Homo sapiens), sequence (P04626 whole entry, looked up): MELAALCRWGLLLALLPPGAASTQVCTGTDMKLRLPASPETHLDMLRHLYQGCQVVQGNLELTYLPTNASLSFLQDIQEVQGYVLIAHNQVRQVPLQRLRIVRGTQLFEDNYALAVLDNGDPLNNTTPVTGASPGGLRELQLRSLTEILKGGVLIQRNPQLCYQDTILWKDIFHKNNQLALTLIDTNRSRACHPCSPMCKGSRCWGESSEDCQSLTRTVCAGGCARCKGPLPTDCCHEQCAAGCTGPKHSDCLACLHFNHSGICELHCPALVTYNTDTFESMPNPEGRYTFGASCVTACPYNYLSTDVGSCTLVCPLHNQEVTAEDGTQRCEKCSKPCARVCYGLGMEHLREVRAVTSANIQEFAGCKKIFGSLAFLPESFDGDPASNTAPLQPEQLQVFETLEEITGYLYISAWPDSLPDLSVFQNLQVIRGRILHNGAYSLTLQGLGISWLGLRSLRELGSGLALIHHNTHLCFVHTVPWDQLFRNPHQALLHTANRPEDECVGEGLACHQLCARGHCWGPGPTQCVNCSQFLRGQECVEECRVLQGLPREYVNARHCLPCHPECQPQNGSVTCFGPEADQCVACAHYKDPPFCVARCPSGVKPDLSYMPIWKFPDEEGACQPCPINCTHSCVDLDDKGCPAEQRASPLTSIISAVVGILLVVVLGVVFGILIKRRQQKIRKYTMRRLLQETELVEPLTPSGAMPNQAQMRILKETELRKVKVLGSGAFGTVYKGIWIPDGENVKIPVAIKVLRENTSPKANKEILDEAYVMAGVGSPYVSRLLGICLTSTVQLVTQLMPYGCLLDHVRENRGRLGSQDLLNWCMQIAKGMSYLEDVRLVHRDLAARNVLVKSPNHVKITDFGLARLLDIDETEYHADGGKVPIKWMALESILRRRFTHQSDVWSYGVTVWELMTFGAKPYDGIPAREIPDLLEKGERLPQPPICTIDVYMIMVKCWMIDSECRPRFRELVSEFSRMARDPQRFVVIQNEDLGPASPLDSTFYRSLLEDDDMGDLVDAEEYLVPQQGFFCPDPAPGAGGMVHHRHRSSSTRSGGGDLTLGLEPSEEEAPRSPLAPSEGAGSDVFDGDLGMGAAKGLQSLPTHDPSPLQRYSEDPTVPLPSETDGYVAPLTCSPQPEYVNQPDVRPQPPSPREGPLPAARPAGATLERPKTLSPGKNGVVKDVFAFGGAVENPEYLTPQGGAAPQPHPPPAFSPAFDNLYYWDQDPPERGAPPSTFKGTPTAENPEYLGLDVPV

As for `CCOc1ccc(-c2noc(-c3ccncc3)n2)cc1OCC`, the viability in test [1] is 99%; in test [3], 99% (inactive); in test [4], 119% (inactive); in test [5], 86.7% (inactive); in test [6] (setting [9]), 90.7%; in test [6] (setting [10]) it was 86.7%. Besides, the Her2 level in test [2] is 108% (inactive). Further, in test [6] (H69AR cells + 2 uM doxorubicin), the differential viability (reversal) was -3.94% (inactive). Also, the results for the inhibition in test [7] and in test [8] were -6.13% (inactive) and -1.61% (inactive), respectively.

In the case of `CCOc1ccc2ccccc2c1/C=N/n1cncn1`, the viability was 99.5% in test [1]; 99.5% (inactive) in test [3]; 87% (inactive) in test [4]; 92.3% (inactive) in test [5]; 103% in test [6] (setting [9]); 92.3% in test [6] (setting [10]). For the same compound, the Her2 level in test [2] was 101% (inactive). Further, the differential viability (reversal) in test [6] (H69AR cells + 2 uM doxorubicin) was -11.2% (inactive). The inhibition was -5.53% (inactive) in test [7] and 1.64% (inactive) in test [8].

For the compound `Cc1nc2ccc(NC(=O)N3CCSCC3)cc2s1`, the viability is 89.5% in test [1]; 89.5% (inactive) in test [3]; 108% (inactive) in test [4]; 94.3% (inactive) in test [5]; 100% in test [6] (setting [9]); 94.3% in test [6] (setting [10]). For the same compound, the Her2 level in test [2] was 107% (inactive). Also, the differential viability (reversal) in test [6] (H69AR cells + 2 uM doxorubicin) is -5.83% (inactive). Further, the inhibition in test [7] is 1.84% (inactive); in test [8], 8.89% (inactive).

For `COC(=O)c1ccc2ncccc2c1`, the viability was 110% in test [1]; 110% (inactive) in test [3]; 111% (inactive) in test [4]; 107% (inactive) in test [5]; 98.8% in test [6] (setting [9]); 107% in test [6] (setting [10]). For the same compound, the Her2 level in test [2] was 131% (inactive). Further, the differential viability (reversal) in test [6] (H69AR cells + 2 uM doxorubicin) was 7.81% (inactive). Further, the inhibition in test [7] is -1.32% (inactive); in test [8], 7.7% (inactive).

With `CS(=O)(=O)Nc1ccc(C(=O)NCCc2ccccc2)cc1`, the viability in test [1] was 96.5%; in test [3], 96.5% (inactive); in test [4], 102% (inactive); in test [5], 98.3% (inactive); in test [6] (setting [9]), 85.4%; in test [6] (setting [10]), 98.3%. The Her2 level in test [2] was 94.5% (inactive). The differential viability (reversal) in test [6] (H69AR cells + 2 uM doxorubicin) was 12.9% (inactive). For the same compound, the inhibition in test [7] is -3.47% (inactive); in test [8] it was -3.55% (inactive).

Consider `Cc1ccc(Cn2c(NCCc3ccccc3)nc3c2c(=O)n(C)c(=O)n3C)cc1`, for which the viability is 82.5% in test [1]; 82.5% (inactive) in test [3]; 73.5% (inactive) in test [4]; 91.9% (inactive) in test [5]; 88.1% in test [6] (setting [9]); 91.9% in test [6] (setting [10]). In addition, the Her2 level in test [2] was 75% (inactive). Moreover, the differential viability (reversal) in test [6] (H69AR cells + 2 uM doxorubicin) was 3.77% (inactive). Further, the inhibition in test [7] was -10% (inactive); in test [8], -2.7% (inactive).

With `Cc1ccc(S(=O)(=O)N2CCCC2C(=O)n2nc(C)cc2C)cc1` (stereo not given), the viability in test [1] was 114%; in test [3] it was 114% (inactive); in test [4], 90.1% (inactive); in test [5], 83.5% (inactive); in test [6] (setting [9]) it was 80.9%; in test [6] (setting [10]) it was 83.5%. Moreover, in test [2], the Her2 level is 90% (inactive). Moreover, in test [6] (H69AR cells + 2 uM doxorubicin), the differential viability (reversal) is 2.58% (inactive). In addition, the values for the inhibition in test [7] and in test [8] were -7.97% (inactive) and 3.67% (inactive), respectively.

On to `CCOc1ccccc1NS(=O)(=O)c1c(C)noc1C`, for which the viability was 97.5% in test [1]; 97.5% (inactive) in test [3]; 91.3% (inactive) in test [4]; 109% (inactive) in test [5]; 92.1% in test [6] (setting [9]); 109% in test [6] (setting [10]). Further, in test [2], the Her2 level is 93.5% (inactive). Further, the differential viability (reversal) in test [6] (H69AR cells + 2 uM doxorubicin) was 16.6% (inactive). In addition, the inhibition was -3.42% (inactive) in test [7] and -0.95% (inactive) in test [8].

`Nc1cc(C(=O)O)ccc1Nc1ccc(F)c(F)c1`: the viability in test [1] was 88%; in test [3], 88% (inactive); in test [4], 89.2% (inactive); in test [5], 105% (inactive); in test [6] (setting [9]) it was 94.3%; in test [6] (setting [10]) it was 105%. In addition, in test [2], the Her2 level was 112% (inactive). The differential viability (reversal) in test [6] (H69AR cells + 2 uM doxorubicin) was 10.3% (inactive). The inhibition was 2.4% (inactive) in test [7] and 4.75% (inactive) in test [8].

For `COc1cc(C2c3c(oc4c(C)cc(C)cc4c3=O)C(=O)N2Cc2cccnc2)cc(OC)c1OC` (stereo not given), the viability in test [1] is 110%; in test [3] it was 110% (inactive); in test [4] it was 97.6% (inactive); in test [5], 110% (inactive); in test [6] (setting [9]) it was 104%; in test [6] (setting [10]), 110%. In test [2], the Her2 level is 114% (inactive). For the same compound, in test [6] (H69AR cells + 2 uM doxorubicin), the differential viability (reversal) is 6.48% (inactive). Moreover, the inhibition was 1.33% (inactive) in test [7] and -3.06% (inactive) in test [8].

`CCOC(=O)c1[nH]c(C)c(C(=O)Nc2ccc(C)c(Cl)c2)c1C`: the viability in test [1] is 94%; in test [3], 94% (inactive); in test [4] it was 61.4% (inactive); in test [5], 28.6% (active); in test [6] (setting [9]), 57.6%; in test [6] (setting [10]), 28.6%. The Her2 level in test [2] was 88% (inactive). For the same compound, the differential viability (reversal) in test [6] (H69AR cells + 2 uM doxorubicin) is -29% (inactive). Further, the values for the inhibition in test [7] and in test [8] were -5.53% (inactive) and -2.7% (inactive), respectively.

With `O=C(CSc1nnc(-c2ccccc2)c(-c2ccccc2)n1)N1CCOCC1`, the viability in test [1] is 97%; in test [3], 97% (inactive); in test [4], 101% (inactive); in test [5] it was 85.3% (inactive); in test [6] (setting [9]) it was 72.5%; in test [6] (setting [10]), 85.3%. The Her2 level in test [2] is 93% (inactive). The differential viability (reversal) in test [6] (H69AR cells + 2 uM doxorubicin) is 12.8% (inactive). For the same compound, the inhibition in test [7] was 0% (inactive); in test [8], -5.48% (inactive).

`COc1ccccc1-n1c(SCC(N)=O)nnc1-c1ccccc1`: the viability in test [1] was 126%; in test [3], 126% (inactive); in test [4] it was 88.7% (inactive); in test [5] it was 87.7% (inactive); in test [6] (setting [9]) it was 87.8%; in test [6] (setting [10]) it was 87.7%. The Her2 level in test [2] is 97% (inactive). Moreover, the differential viability (reversal) in test [6] (H69AR cells + 2 uM doxorubicin) is -0.18% (inactive). Further, the inhibition in test [7] was -7.11% (inactive); in test [8], 1.9% (inactive).

On to `COc1cc(N2C(=O)CSC23C(=O)Nc2ccccc23)cc(OC)c1OC` (stereo not given), for which the viability is 95.5% in test [1]; 95.5% (inactive) in test [3]; 79.7% (inactive) in test [4]; 95.7% (inactive) in test [5]; 87.8% in test [6] (setting [9]); 95.7% in test [6] (setting [10]). In addition, in test [2], the Her2 level is 105% (inactive). Moreover, in test [6] (H69AR cells + 2 uM doxorubicin), the differential viability (reversal) is 7.86% (inactive). The results for the inhibition in test [7] and in test [8] were -1.97% (inactive) and -5.81% (inactive), respectively.

Take `CC1CN=C(N(C(=O)Nc2ccccc2)c2ccc(S(=O)(=O)N3CCOCC3)cc2)S1` (stereo not given): the viability is 95.5% in test [1]; 95.5% (inactive) in test [3]; 91.5% (inactive) in test [4]; 95.3% (inactive) in test [5]; 78.5% in test [6] (setting [9]); 95.3% in test [6] (setting [10]). Further, the Her2 level in test [2] is 108% (inactive). In test [6] (H69AR cells + 2 uM doxorubicin), the differential viability (reversal) is 16.8% (inactive). Further, the inhibition is -0.51% (inactive) in test [7] and -8.67% (inactive) in test [8].

Regarding `Cc1c(C(=O)O)sc2ncn(C)c(=O)c12`, the viability in test [1] was 106%; in test [3] it was 106% (inactive); in test [4], 100% (inactive); in test [5] it was 103% (inactive); in test [6] (setting [9]), 91.7%; in test [6] (setting [10]) it was 103%. For the same compound, in test [2], the Her2 level is 78% (inactive). In test [6] (H69AR cells + 2 uM doxorubicin), the differential viability (reversal) is 11.7% (inactive). In addition, the figures for the inhibition in test [7] and in test [8] were -7.76% (inactive) and -4% (inactive), respectively.
